From ChEMBL document CHEMBL1150296, “Synthesis and DNA cleaving activity of water-soluble non-conjugated thienyl tetraynes” (Bioorg Med Chem, 2008)
Values belong to the compound of their own block, whether it stands above or below them. Calls of active or inactive are those of the source. The rule behind the calls is not given here.

Legend:
Escherichia coli [1] = test: Induction of Escherichia coli pBluescript 2 KS+ DNA cleavage assessed as decrease in form 1 at 1 mM by gel electrophoresis
Method in brief: (§1)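 pBluescript II KS+ (2.0 µg) incubated overnight at 37 °C with tetrayne in 20 µL, final DMSO 3.0%. Level 1.0 mM; 0.1, 0.3, 0.6 mM also run for the dose series. DNA ethanol-precipitated, redissolved, held 60 °C 10 min then 37 °C 30 min, run on 0.7% agarose; ethidium bromide stain, UV imaging of supercoiled, nicked and linear forms.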

Escherichia coli [2] = test: Induction of Escherichia coli pBluescript 2 KS+ DNA cleavage assessed as increase in nicked form 2 at 1 mM by gel electrophoresis; method in brief: as §1
Escherichia coli [3] = test: Induction of Escherichia coli pBluescript 2 KS+ DNA cleavage assessed as linear form 3 at 1 mM by atomic force microscopy
Method in brief: (§2)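 Plasmid exposed to tetrayne (1.0 mM, 37 °C, 6 h), ethanol-precipitated, pellet taken up in water. Sample spotted on flat mica for 1 min at room temperature, excess water blown off with air, then single DNA molecule shapes imaged by atomic force microscopy.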

Escherichia coli [4] = test: Induction of Escherichia coli pBluescript 2 KS+ DNA cleavage assessed as increase in form 3 at 1 mM by gel electrophoresis; method in brief: as §1
Escherichia coli [5] = test: Induction of Escherichia coli pBluescript 2 KS+ DNA cleavage assessed as formation of burst star shaped architecture at 1 mM by atomic force microscopy; method in brief: as §2
Escherichia coli [6] = test: Effect on DNA cleavage in ampicillin resistant Escherichia coli DH5alpha transformed pBluescript 2 KS+ DNA assessed as number of colonies at 1 mM after 15 hrs by transformation assay
Method in brief: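 Plasmid DNA (2.0 µg) exposed to tetrayne at 1.0 mM (final DMSO 3.0%) at 37 °C, recovered by ethanol precipitation, redissolved in water and heated 60 °C for 10 min. Heat-shock transformation of competent E. coli (DH5a or JM109) at 42 °C for 1 min, 1 h recovery in LB at 37 °C, plating on ampicillin (100 mg/L) LB agar, 37 °C for 15 h; colonies counted.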

Escherichia coli [7] = test: Induction of Escherichia coli pBluescript 2 KS+ DNA cleavage by gel electrophoresis; method in brief: as §1

SMILES: COCc1ccccc1C#CC#Cc1cc(CN(C)C)sc1C(=O)C#CC#CC(C)(C)C
Activity (Escherichia coli [1]): Active
Activity (Escherichia coli [2]): Active
Activity (Escherichia coli [3]): Active
Activity (Escherichia coli [4]): Active
Activity (Escherichia coli [5]): Active
Activity (Escherichia coli [6]): 8
Activity (Escherichia coli [7]): Dose-dependent effect

SMILES: CN(C)C
Activity (Escherichia coli [6]): > 1000

Second part, the compound after the results:

Activity (Escherichia coli [6]): > 1000
SMILES: COCc1ccccc1C#CC#Cc1cc(CN(C)C)sc1C(O)C#CC#CC(C)(C)C (stereo unspecified)

Activity (Escherichia coli [6]): > 1000
SMILES: COCc1ccccc1C#CC#Cc1cc(C(=O)O)sc1C(=O)C#CC#CC(C)(C)C

Activity (Escherichia coli [6]): > 1000
SMILES: COCc1ccccc1C#CC#Cc1cc(C(=O)O)sc1C(O)C#CC#CC(C)(C)C (stereo unspecified)
